A selection: hits, their analogues and other compounds. The true share with any hit is near 8.7%.
PTK2B oligo ant: blocks oligomerization of human Pyk2 in cells; Q14289; Q293 cells, Pyk2 FERM NanoBiT luminescence; active compounds read low; z-score (the deposit names both 25 µM and 10 µM); 99,000 compounds, 0.83% hits; AID 1347419;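 active = Z-score of -3 or lower, scaled per plate to the spread of control and sample wells; inactive = z-score above -3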;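 note: negative z-score means lost luminescence so less FERM oligomerization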
Target sequence (Q14289 whole entry, looked up): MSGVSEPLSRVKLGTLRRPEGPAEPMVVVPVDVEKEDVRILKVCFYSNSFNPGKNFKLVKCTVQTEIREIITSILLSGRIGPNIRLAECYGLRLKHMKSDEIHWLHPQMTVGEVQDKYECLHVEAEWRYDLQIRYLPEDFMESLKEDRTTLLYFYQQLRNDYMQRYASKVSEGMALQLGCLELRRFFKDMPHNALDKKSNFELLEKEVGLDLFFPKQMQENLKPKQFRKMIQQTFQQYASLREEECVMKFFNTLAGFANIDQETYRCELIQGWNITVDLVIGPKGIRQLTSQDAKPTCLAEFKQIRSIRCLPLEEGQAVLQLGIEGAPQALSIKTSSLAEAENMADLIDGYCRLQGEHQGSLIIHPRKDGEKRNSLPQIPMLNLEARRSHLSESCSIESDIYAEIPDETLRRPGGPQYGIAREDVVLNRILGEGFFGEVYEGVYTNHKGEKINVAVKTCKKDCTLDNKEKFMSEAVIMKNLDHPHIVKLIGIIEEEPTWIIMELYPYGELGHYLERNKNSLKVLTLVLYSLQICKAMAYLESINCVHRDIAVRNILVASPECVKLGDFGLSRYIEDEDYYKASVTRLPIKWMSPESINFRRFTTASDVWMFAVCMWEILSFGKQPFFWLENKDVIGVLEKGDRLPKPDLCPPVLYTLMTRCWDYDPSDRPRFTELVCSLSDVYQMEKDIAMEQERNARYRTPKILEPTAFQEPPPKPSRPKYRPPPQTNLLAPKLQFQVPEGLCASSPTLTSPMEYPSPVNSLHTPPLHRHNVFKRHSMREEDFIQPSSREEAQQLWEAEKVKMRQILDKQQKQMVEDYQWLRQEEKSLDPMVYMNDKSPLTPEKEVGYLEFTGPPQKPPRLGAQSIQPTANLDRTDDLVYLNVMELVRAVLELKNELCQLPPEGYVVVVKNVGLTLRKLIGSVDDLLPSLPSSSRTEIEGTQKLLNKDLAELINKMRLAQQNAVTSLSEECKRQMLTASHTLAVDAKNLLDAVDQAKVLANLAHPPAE
Ecoli WT expand: growth inhibitors of E. coli BW25113 wild type | 98,000 compounds, 0.15% hits | growth inhibition, % at 100 µM | OD600 absorbance;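 active = growth inhibition above about 50% at one test dose, limit read from the data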;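 note: growth measured after 20 h incubation at 37 °C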
PostGolgi ctrl: inhibits growth of the yeast control strain; efflux-deficient yeast background strain, growth absorbance A615, 16 h; inhibition, % at 10 µM; 98,000 compounds, 5% hits
Cav3 T inh: human Cav3.2 channel inhibition, primary screen. O95180. Cav3.2-expressing cells, Fluo-4 calcium fluorescence FDSS; active compounds read low. B-score at 10 µM. 100,000 compounds, 4% hits. AID 449739;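 active = single-dose well whose peak fluorescence ratio is a statistical outlier from its plate by either plate-standardised score or position-corrected B-score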
tolC growth inh: blocks growth of E. coli BW25113 tolC mutant | OD615 | growth inhibition, % at 10 µM (by protocol) | 65,000 compounds, 2.2% hits;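 active = growth inhibition at or above a cutoff equal to the mean over every tested compound plus 3 SD, cut at about 60% in these data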;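 note: growth measured after 20 h incubation at 37 °C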
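Test system: E. coli BW25113 ΔtolC::kan bacteria; incubation: 37 °C, 20 h exposure; medium: LB broth supplemented with 50 µg/mL kanamycin; read-out basis: percent growth inhibition; signal: A615 absorbance measurement; compound: 10 µM final, single dose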
PostGolgi yeast: growth inhibition of a yeast mutant, post-Golgi transport screen; post-Golgi transport phenotypic cell assay; inhibition, % at 10 µM; 98,000 compounds, 0.9% hits; AID 739;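 note: yeast cells grown in 1536-well plates; yeast grown about 18 h at 30C before absorbance read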
An asterisk follows results filed as active; . = no result given. Cut-off read from the data, not from the text of the source, unless noted: active = inhibition above about 30%; inactive = the rest.

SMILES	PTK2B oligo ant	Ecoli WT expand	PostGolgi ctrl	Cav3 T inh	tolC growth inh	PostGolgi yeast
C=C(C)Cn1c(Sc2nc3ccccc3[nH]2)nc2c1c(=O)[nH]c(=O)n2C	0.68	6	-12	0.46	-3	2
Nc1nc(CN2CCN(c3ccccc3F)CC2)nc(Nc2ccc3c(c2)OCCO3)n1	0.37	8	1	0.13	.	3
O=C(COC(=O)C12CC3CC(CC(C3)C1)C2)NC12CC3CC(CC(C3)C1)C2	-0.33	-3	33*	-2.8	.	13
S=C(Nc1ccc2c(c1)OCO2)NC1CCN(Cc2ccccc2)CC1	0.32	7	11	0.055	.	-3
Cc1ccc(CSc2nc3c(c(=O)[nH]c(=O)n3C)n2CCC(C)C)cc1	.	-6	41*	-0.17	23	2
COc1ccc(CNc2oc(COc3ccc(Cl)cc3)nc2C#N)cc1	-1.1	-11	30	-4.4*	19	3
CCc1nc(NC(C)C)c2oc3ccccc3c2n1	0.05	7	9	1.2	7	-1
COc1ccc(N(C(=O)c2cnccn2)C(C(=O)NC2CCCCC2)c2ccc(Cl)cc2)cc1 (stereo not drawn)	-0.37	.	.	-0.2	.	.
CCN(CC)CCCN(Cc1cc2cc3c(cc2[nH]c1=O)OCO3)C(=O)Nc1ccccc1OC	-0.38	1	-3	0.87	-4	5
Cc1cc(C)nc(SCC(=O)c2ccc3c(c2)OCCO3)n1	-0.91	-3	6	0.81	.	-3
Cc1ccccc1C1CC(c2ccccc2OC(F)F)Nc2ncnn21 (stereo not drawn)	-0.24	9	16	-4.1*	32	11
O=C(CCC(=O)N(CC(=O)NC1CCCCC1)c1ccc2c(c1)OCO2)Nc1ccccn1	-0.23	-7	8	-5.7*	2	-1
Cc1ccc(C)c(N2CCN(C(=O)C3CCN(c4nc(C)cc(C)n4)CC3)CC2)c1	-0.51	-21	46*	-5.6*	29	6
O=C(Nc1ccn(-c2ccccc2)n1)c1ccc(S(=O)(=O)N2CCCCCC2)cc1	0.05	-22	31*	-1.9*	31	-8
O=C(c1ccccc1)c1sc(N2CCCCCC2)nc1-c1ccccc1	0.02	-22	33*	-0.65	.	-5
COc1ccc(C)cc1Cn1c(S(C)(=O)=O)nc2ccccc21	-1.8	12	16	-1.1	3	13
CCOC(=O)c1c(C)[nH]c(C(=O)NNC(=O)c2ccccc2)c1C	-0.37	-4	-2	-0.077	.	-7
COc1ccccc1-n1c(SCC(=O)Nc2ccccc2C)nc(O)cc1=O	-0.19	-2	37*	0.66	-6	8
O=C(CSc1nc2cc([N+](=O)[O-])ccc2n1-c1ccc(F)cc1)NC1CCS(=O)(=O)C1 (stereo not drawn)	1.4	.	.	.	.	.
Cc1ccccc1OC1C(=O)N(Cc2ccc3c(c2)OCO3)C1c1sccc1C (stereo not drawn)	-1.9	-13	9	-3.1	.	-1
CCSC1=NC2(CCCCC2)Nc2sc3c(c21)CCCC3	-0.59	8	17	-1.3	.	11
Cc1cccc(C)c1NC(=O)C(=O)NCCOc1ccc(Cl)cc1	-0.7	-5	29	-3.6*	.	-7
O=C(Nc1cccc2ccccc12)N1CCN(c2ccccc2)CC1	-3.8*	-3	1	-0.37	4	-5
Cc1ccc(C(=O)Nn2cnc3scc(-c4cccs4)c3c2=O)c(O)c1	-2.3	1	20	-3.5*	.	-2
Oc1ccc(-c2[nH]ncc2-c2ccc(Cl)cc2)c(O)c1	-1.7	30	23	-1.5	100*	-4
SMILES	PTK2B oligo ant	Ecoli WT expand	PostGolgi ctrl	Cav3 T inh	tolC growth inh	PostGolgi yeast
Cc1ccc2oc(=O)n(Cc3ccccc3OC(C)C)c2c1	-0.44	4	18	-6*	99*	0
CC(C)(C)n1ncc2c(=O)n(CC(=O)Nc3ccc(Cl)cc3)cnc21	-1.3	-9	0	-9.5*	52	-7
COc1cc(NC(=O)c2c3c(nc4ccccc24)CCC3)cc(OC)c1	0.03	-7	2	-0.02	.	11
Cc1ccc(CNS(=O)(=O)c2ccc(C(C)(C)C)cc2)n1C	0.16	3	3	-0.92	14	-10
O=C(Nc1cccc(Cl)c1)N(Cc1nc2ccccc2c(=O)[nH]1)C1CCCC1	0.3	-4	25	-6*	57	1
O=C(Nc1ccc2oc(Cc3ccc(Cl)cc3)nc2c1)c1cccnc1	0.64	-15	4	0.053	69*	5
CCc1nn2c(N3CCOCC3)cc(C)nc2c1-c1ccc(F)cc1	0.24	0	45*	1.9	12	-4
O=C(OC1CCCCC1)c1ccc(NC(=O)c2ccco2)cc1	-0.97	-10	29	-1.3	96*	-6

Screening results: PubChem, several laboratories
